Test results reported in publication PMC11041979 (International Journal of Nanomedicine, 2024).
Converted amounts (≈) assume the structure as drawn.

Key:
[1] = Water solubility assay; format: physicochemical
How it was run: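 Saturated aqueous test-compound solutions were sonicated, centrifuged and diluted 10–500-fold. Carbon dots (3 mg/mL stock) were diluted to 10 levels, 1500–3.12 μg/mL. Samples were centrifuged at 10000 rpm for 10 min and filtered through 0.22 µm. HPLC used a C18 column at 30°C with 0.4% acetic acid water–acetonitrile 85:15 at 1.0 mL/min and detection at 318 nm. Calibration followed Chinese Pharmacopoeia methods.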

[2] = Pharmacokinetics of MA in rats after oral gavage; format: in vivo, Sprague-Dawley rats
How it was run: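 Male Sprague-Dawley rats (200 ± 20 g), acclimatised 1 week, fasted 12 h with free water. Test compound given by gavage at 20 mg/kg (2 mg/mL) as an aqueous suspension or as a saturated suspension in carbon-dot solution (stirred 20 min). Orbital blood drawn 5–1440 min into heparin. Plasma protein-precipitated with acetonitrile:acetic acid 9:1, isomangiferin internal standard, UHPLC-MS/MS. Mean ± SD.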

[3] = literature value; cited from earlier work
[4] = Sprague-Dawley, rat, plasma, po, 20 mg/kg

solubility of MA in water with MC-CDs ([1]; aqueous MC-CDs solution, MC-CDs concentration exceeding 100 μg/mL): increases significantly | solubility ([1]; water, thermodynamic from solid): 115 µg/mL (≈ 273 µM) | maximum concentration ([2]; MA, oral, preliminary rat pharmacokinetics): 200 ng | AUC(0-t) [2, 4]: 1.52 ± 2.64 ng·h/mL | Cmax [2, 4]: 0.201 ± 0.0314 ng/mL | Tmax [2, 4]: 4 ± 1.42 h | half-life [2, 4]: 3.27 ± 2.18 h
SMILES: O=c1c2cc(O)c(O)cc2oc2cc(O)c([C@@H]3O[C@H](CO)[C@@H](O)[C@H](O)[C@H]3O)c(O)c12 [MA, Mangiferin]
Tmax after oral administration [3]: about 267.49 ± 108.29 min
